Assay results published in ChEMBL document CHEMBL3797120, “Identification of 1,2,3-triazole derivatives that protect pancreatic β cells against endoplasmic reticulum stress-mediated dysfunction and death through the inhibition of C/EBP-homologous protein expression” (Bioorg Med Chem, 2016).
The source made the active and inactive calls. The rule behind the calls is not given here.

Experiments:
INS1 [1] = test: Cytoprotective activity in endoplasmic reticulum stressed rat INS-1 cells assessed as rescue from tunicamycin-mediated reduction in cell survival after 72 hrs by CellTiter-Glo assay; conditions: INS1, 72 h
INS1 [2] = test: Cytoprotective activity in endoplasmic reticulum stressed rat INS-1 cells assessed as rescue from tunicamycin-mediated reduction in cell viability at 10 uM after 72 hrs by CellTiter-Glo assay relative to control; format: functional
In short: (§1)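 INS-1 cells seeded at 3 × 10³/well and exposed for 72 h to Tm 0.1 μg/ml plus compound. Viability measured as ATP by CellTiter-Glo. Tm alone was set to 0% and DMSO without Tm to 100% rescue. Values are the mean of three experiments. EC50 was derived for survival.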

HEK293 [3] = test: Inhibition of endoplasmic reticulum stress-mediated upregulation of CHOP mRNA expression in tunicamycin-treated HEK293 cells after 2 to 8 hrs by qRT-PCR method; format: functional, cell-based; conditions: Homo sapiens
In short: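 HEK293 cells seeded at 4 × 10⁵/well and treated with Tm 1 μg/ml plus 20 μM compound or DMSO for the indicated times. CHOP mRNA was measured by qRT-PCR (2 μg RNA reverse transcribed), normalized to human cyclophilin A, and reported as fold change. Means ± SD of triplicates.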

INS1 [4] = test: Cytoprotective activity in endoplasmic reticulum stressed rat INS-1 cells assessed as rescue from tunicamycin-mediated reduction in cell viability at 5 uM after 72 hrs by CellTiter-Glo assay relative to control; format: functional; in short: as §1
HEK293 [5] = test: Inhibition of endoplasmic reticulum stress-mediated upregulation of CHOP gene expression in tunicamycin-treated HEK293 cells after 24 hrs by bright-glo luciferase reporter gene assay; format: functional, cell-based; conditions: Homo sapiens, HEK293, 24 h
In short: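 HEK293 cells stably carrying a CHOP promoter-luciferase reporter were seeded at 7 × 10³/well and incubated 16 h. Compound at indicated concentrations and Tm 1 μg/mL were added, and luciferase read by Bright-Glo 24 h later. IC50 determined for CHOP-Luc inhibition.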

INS1 [6] = test: Cytoprotective activity in endoplasmic reticulum stressed rat INS-1 cells assessed as rescue from tunicamycin-mediated reduction in cell viability at 20 uM after 72 hrs by CellTiter-Glo assay relative to control; format: functional; in short: as §1
INS1 [7] = test: Cytoprotective activity in endoplasmic reticulum stressed rat INS-1 cells assessed as rescue from tunicamycin-mediated reduction in cell viability at 40 uM after 72 hrs by CellTiter-Glo assay relative to control; format: functional; in short: as §1
[8] = Inhibition of endoplasmic reticulum stress-mediated upregulation of CHOP mRNA expression in tunicamycin-treated rat INS-1 cells at 20 uM after 2 to 8 hrs by qRT-PCR method; format: functional, cell-based; conditions: INS1
[9] = Inhibition of endoplasmic reticulum stress-mediated upregulation of CHOP mRNA expression in tunicamycin-treated rat INS-1 cells at 5 to 20 uM after 8 hrs by qRT-PCR method; format: functional, cell-based; conditions: INS1
In short: (§2)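 INS-1 cells seeded at 4 × 10⁵/well and treated with Tm 0.1 μg/ml plus compound, either for 8 h at indicated concentrations or for indicated times at 10 μM. CHOP mRNA was measured by qRT-PCR with rat primers, normalized to rat cyclophilin A, and reported as fold change.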

[10] = Inhibition of endoplasmic reticulum stress-mediated upregulation of CHOP mRNA expression in tunicamycin-treated rat INS-1 cells at 10 uM after 2 to 8 hrs by qRT-PCR method; format: functional, cell-based; conditions: INS1; in short: as §2

SMILES	EC50 (INS1 [1]) [µM]	%max (INS1 [2]) [%]	also measured
Cc1cccc(NC(=O)c2nnn(-c3ccc(C(C)C)cc3)c2C)c1	3.2	35	–
Cc1c(C(=O)Nc2cccc(F)c2)nnn1-c1ccc(C(C)C)cc1	1.3	–	inhibition (HEK293 [3]): Active; %max (INS1 [4]): 33%; IC50 (HEK293 [5]): 0.013 µM
Cc1c(Cl)cccc1NC(=O)c1nnn(-c2ccc(F)cc2)c1C	8.4	–	%max (INS1 [6]): 87%
Cc1cccc(C)c1NC(=O)c1nnn(-c2cccc(Cl)c2C)c1C	9	–	%max (INS1 [7]): 88%
Cc1c(C(=O)Nc2ccc(F)cc2)nnn1-c1ccc(C(C)C)cc1	3.5	29	–
CCc1ccc(-n2nnc(C(=O)Nc3ccc(F)cc3)c2C)cc1	2.7	82	–
CCc1ccc(-n2nnc(C(=O)Nc3ccc(NC(C)=O)cc3)c2C)cc1	–	15	–
CCc1ccc(-n2nnc(C(=O)Nc3ccc(C)cc3)c2C)cc1	–	18	–
Cc1cccc(C)c1NC(=O)c1nnn(-c2ccccc2Cl)c1C	9.1	–	%max (INS1 [7]): 44%
CCc1cccc(C)c1NC(=O)c1nnn(-c2ccccc2Cl)c1C	2.5	–	%max (INS1 [7]): 55%
Cc1cccc(C)c1NC(=O)c1nnn(-c2ccccc2F)c1C	1.4	–	%max (INS1 [7]): 23%
Cc1ccc(-n2nnc(C(=O)Nc3ccccc3C)c2C)cc1C	3.1	56	–
CCc1cccc(C)c1NC(=O)c1nnn(-c2ccc(OC)cc2)c1C	–	–	%max (INS1 [6]): 39%
Cc1c(Cl)cccc1NC(=O)c1nnn(-c2ccccc2Cl)c1C	3.1	–	inhibition [8]: Active; %max (INS1 [6]): 94%
COc1ccccc1-n1nnc(C(=O)Nc2c(C)cccc2C)c1C	0.6	28	–
Cc1ccc(-n2nnc(C(=O)Nc3cccc(Cl)c3C)c2C)c(C)c1	2.5	92	–
Cc1cccc(C)c1NC(=O)c1nnn(-c2ccc(Cl)cc2)c1C	5.2	–	%max (INS1 [7]): 57%
CCc1ccc(-n2nnc(C(=O)Nc3ccccc3CC)c2C)cc1	4.2	91	–
Cc1ccc(-n2nnc(C(=O)Nc3cccc(Cl)c3C)c2C)cc1	2.8	56	–
CCc1ccc(-n2nnc(C(=O)Nc3ccc(C(=O)O)cc3)c2C)cc1	–	0	inhibition [9]: inactive
CCc1ccc(-n2nnc(C(=O)Nc3cc(C)ccc3C)c2C)cc1	1.6	90	inhibition [10]: Active
CCc1cccc(C)c1NC(=O)c1nnn(-c2ccc(C)cc2)c1C	–	–	%max (INS1 [7]): 82%
Cc1ccc(-n2nnc(C(=O)Nc3c(C)cccc3C)c2C)cc1	1.7	–	%max (INS1 [6]): 73%
CCOc1ccccc1-n1nnc(C(=O)Nc2cccc(Cl)c2C)c1C	8.7	–	%max (INS1 [6]): 52%

SMILES	EC50 (INS1 [1]) [µM]	%max (INS1 [2]) [%]	also measured
CCc1cccc(C)c1NC(=O)c1nnn(-c2ccc(Cl)cc2)c1C	–	–	%max (INS1 [7]): 66%
Cc1c(C(=O)Nc2ccccc2)nnn1-c1ccccc1F	23	–	%max (INS1 [7]): 31%; IC50 (HEK293 [5]): 1.1 µM
Cc1ccccc1NC(=O)c1nnn(-c2ccccc2F)c1C	8	–	%max (INS1 [7]): 40%
CCc1ccc(-n2nnc(C(=O)Nc3cccc(Cl)c3C)c2C)cc1	7.8	88	–
COc1ccc(-n2nnc(C(=O)Nc3cccc(Cl)c3C)c2C)cc1	5.2	–	%max (INS1 [6]): 81%
Cc1c(Cl)cccc1NC(=O)c1nnn(-c2ccccc2F)c1C	6.5	–	%max (INS1 [6]): 92%
CCCCc1ccc(-n2nnc(C(=O)Nc3ccccc3F)c2C)cc1	3.5	30	–
CCc1ccc(-n2nnc(C(=O)Nc3ccc(C(=O)OC)cc3)c2C)cc1	–	14	inhibition [9]: inactive
Cc1c(C(=O)Nc2ccccc2)nnn1-c1ccccc1	9.5	–	%max (INS1 [6]): 12%; IC50 (HEK293 [5]): 1.5 µM
CCc1ccc(-n2nnc(C(=O)Nc3ccc(OC)cc3)c2C)cc1	–	–	%max (INS1 [4]): 21%
CCc1ccc(-n2nnc(C(=O)Nc3ccccc3Cl)c2C)cc1	0.6	–	%max (INS1 [4]): 19%
CCOc1ccccc1-n1nnc(C(=O)Nc2c(C)cccc2CC)c1C	–	–	%max (INS1 [7]): 50%
CCc1ccc(-n2nnc(C(=O)Nc3cccc(C)c3)c2C)cc1	2.1	–	%max (INS1 [4]): 72%
CCc1cccc(C)c1NC(=O)c1nnn(-c2ccccc2OC)c1C	1	–	%max (INS1 [6]): 38%
CCc1cccc(C)c1NC(=O)c1nnn(-c2ccccc2)c1C	5.8	–	%max (INS1 [7]): 36%
Cc1ccccc1NC(=O)c1nnn(-c2ccc(C(C)C)cc2)c1C	2.6	54	–
CCc1ccc(-n2nnc(C(=O)Nc3cccc(OC)c3)c2C)cc1	3.7	31	–
CCc1cccc(C)c1NC(=O)c1nnn(-c2ccc(F)cc2)c1C	–	–	%max (INS1 [6]): 28%
CCc1cccc(C)c1NC(=O)c1nnn(-c2cccc(Cl)c2C)c1C	–	97	inhibition [8]: Active
CCc1ccc(-n2nnc(C(=O)Nc3ccc(Cl)cc3Cl)c2C)cc1	–	12	–
CCc1ccc(-n2nnc(C(=O)Nc3ccccc3C)c2C)cc1	3.2	62	–
CCc1ccc(-n2nnc(C(=O)Nc3c(C)cccc3C)c2C)cc1	4.6	–	%max (INS1 [6]): 80%
Cc1c(C(=O)Nc2ccccc2F)nnn1-c1ccc(C(C)C)cc1	2.1	–	%max (INS1 [4]): 29%; IC50 (HEK293 [5]): 0.035 µM
